Experiments:
[1] = test system: DU-145; test: Growth inhibition of human DU145 cells after 96 hrs by trypan blue exclusion assay; format: functional; settings: DU-145, 96 h
[2] = test system: K562; test: Growth inhibition of human K562 cells expressing p210Bcr/Abl after 96 hrs by trypan blue exclusion assay; format: functional, cell-based; settings: K562, 96 h
How it was run: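 K562 cells were kept in RPMI with 10% FBS and penicillin–streptomycin at 37 °C under 5% CO2. Cells were seeded at 1 × 10^5 cells/mL with a range of compound concentrations, using DMSO as the negative control. After 96 h, viability was counted by Trypan blue exclusion and expressed as percent of DMSO control to derive GI50.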

| GI50 [1] [µM] | GI50 [2] [µM] | Structure (SMILES) |
| --- | --- | --- |
| > 100 | 50 | O=C(/C(=C\c1ccc(O)c([N+](=O)[O-])c1)SCc1ccc(Br)cc1)c1ccc(O)cc1O |
| 20 | 6 | COc1ccc(S/C(=C/c2ccc(Br)cc2)C(=O)c2ccc(Br)cc2)cc1 |
| > 100 | > 100 | Cc1ccc(S/C(=C/c2ccc(N(C)C)cc2)C(=O)c2ccc(Cl)cc2)cc1 |
| 1 | 1 | Cc1ccc(S/C(=C/c2c[nH]c3ccc(Cl)cc23)C(=O)c2ccc(Cl)cc2)cc1 |
| > 100 | > 100 | O=C(/C(=C\c1c(O)cc(O)cc1O)Sc1ccccc1Br)c1ccc(Br)cc1 |
| 1 | 1 | O=C(/C(=C\c1ccc(F)cc1F)Sc1ccc(Br)cc1)c1ccc(Cl)cc1 |
| 25 | 10 | COc1ccc(C=C(C(=O)c2ccc(OC)cc2)S(=O)(=O)Cc2ccc([N+](=O)[O-])cc2)cc1 |
| 10 | 10 | Cc1ccc(S(=O)(=O)/C(=C/c2c[nH]c3ccc(Cl)cc23)C(=O)c2ccc(Br)cc2)cc1 |
| > 100 | > 100 | CSc1ccc(/C=C(/SCc2ccc(Cl)cc2)C(=O)c2ccc(C(=O)O)cc2)cc1 |
| > 100 | 50 | O=C(O)c1ccc(C(=O)/C(=C\c2ccc(O)c([N+](=O)[O-])c2)SCc2ccc(F)cc2)cc1 |
| 1 | 9 | O=C(/C(=C\c1ccc(I)cc1)S(=O)(=O)c1ccc(Br)cc1)c1ccc(Br)cc1 |
| 1 | 1 | Cc1ccc(S/C(=C/c2c[nH]c3ccc(Br)cc23)C(=O)c2ccc(Cl)cc2)cc1 |
| 10 | 1 | O=C(/C(=C\c1ccc(Cl)c([N+](=O)[O-])c1)Sc1ccc(Br)cc1)c1ccc(Br)cc1 |
| 10 | 10 | COc1ccc(/C=C(/SCc2ccc(F)cc2)C(=O)c2ccc(Cl)cc2)c(OC)c1OC |
| > 100 | > 100 | COc1ccc(C(=O)/C(=C\c2ccc(Cl)cc2)Sc2ccc(F)cc2)cc1 |
| 10 | 10 | COc1ccccc1/C=C(/SCc1ccc(C)cc1)C(=O)c1ccc(Cl)cc1 |
| 1 | 1 | O=C(O)c1ccc(C(=O)/C(=C\c2ccc(N3CCN(Cc4ccccc4)CC3)c([N+](=O)[O-])c2)SCc2ccc(F)cc2)cc1 |
| 10 | 1 | O=C(/C(=C\c1ccc(O)c([N+](=O)[O-])c1)SCc1ccc(Br)cc1)c1ccc(C(F)(F)F)cc1 |
| 25 | 25 | COc1cc(OC)c(/C=C(\C(=O)c2ccc(Br)cc2)S(=O)(=O)Cc2ccc(Cl)cc2)c(OC)c1 |
| 1 | 1 | Cc1ccc(CS(=O)(=O)/C(=C/c2ccccc2OCc2ccccc2)C(=O)c2ccc(Cl)cc2)cc1 |
| 1 | 1 | COc1ccc(S/C(=C/c2ccc(Cl)cc2Cl)C(=O)c2ccc(Br)cc2)cc1 |
| 1 | 25 | COc1cc(OC)c(/C=C(/SCc2ccc(Cl)cc2Cl)C(=O)c2ccc(Cl)cc2)c(OC)c1 |
| 50 | 50 | Cc1ccc(S/C(=C/c2cc(Cl)cc(Cl)c2Cl)C(=O)c2ccc(Cl)cc2)cc1 |
| 10 | 10 | O=C(/C(=C\c1ccc(O)c([N+](=O)[O-])c1)SCc1ccccc1Cl)c1ccc(Cl)cc1 |
| 1 | 1 | O=C(C(=Cc1ccc(Br)cc1)S(=O)(=O)Cc1ccccc1Cl)c1ccc(Cl)cc1 |

| GI50 [1] [µM] | GI50 [2] [µM] | Structure (SMILES) |
| --- | --- | --- |
| 10 | 10 | O=C(/C(=C\c1ccc(O)c([N+](=O)[O-])c1)SCc1ccc(Br)cc1)c1c(F)c(F)c(F)c(F)c1F |
| 10 | 10 | COc1ccccc1/C=C(\C(=O)c1ccc(Cl)cc1)S(=O)(=O)c1ccc(Br)cc1 |
| 10 | 1 | O=C(/C(=C\c1ccc(O)c([N+](=O)[O-])c1)SCc1ccc(Br)cc1)c1ccc(Cl)cc1Cl |
| 50 | 50 | O=C(/C(=C\c1c[nH]c2ccccc12)S(=O)(=O)Cc1ccc(F)cc1)c1ccc(Cl)cc1 |
| 50 | 1 | CN(C)c1ccc(/C=C(/SCc2ccc(F)cc2)C(=O)c2ccc(Cl)cc2)cc1 |
| 50 | > 50 | O=C(C(=Cc1ccc(I)cc1)S(=O)(=O)Cc1ccc(I)cc1)c1ccc(I)cc1 |
| 1 | 1 | COc1cc(OC)c(/C=C(/SCc2ccc(F)cc2)C(=O)c2ccc(Br)cc2)c(OC)c1 |
| > 100 | > 100 | CN(C)c1ccc(/C=C(/Sc2ccccc2Br)C(=O)c2ccc(Br)cc2)cc1 |
| 25 | 1 | CCOc1ccc(/C=C(/SCc2ccc(Cl)c(Cl)c2)C(=O)c2ccc(Cl)cc2)cc1OC |
| 50 | 50 | COc1ccc(C(=O)/C(=C\c2c(OC)cc(OC)cc2OC)Sc2ccc(F)cc2)cc1 |
| > 100 | > 100 | Cc1ccc(CS(=O)(=O)/C(=C/c2c(O)cc(O)cc2O)C(=O)c2ccc(Cl)cc2)cc1 |
| 1 | 1 | O=C(/C(=C\c1ccc(OCc2ccccc2)cc1)SCc1ccc(Cl)cc1Cl)c1ccc(Cl)cc1 |
| 10 | 10 | O=C(/C(=C\c1ccc(O)c([N+](=O)[O-])c1)S(=O)(=O)Cc1ccccc1Cl)c1ccc(Cl)cc1 |
| 25 | 10 | CC(=O)Oc1ccc(/C=C(\C(=O)c2ccc(Cl)cc2)S(=O)(=O)c2ccc(C)cc2)cc1 |
| 10 | 1 | O=C(/C(=C\c1ccc(O)cc1)SCc1ccc(Cl)cc1)c1ccc(Br)cc1 |
| 10 | 10 | O=C(/C(=C\c1ccc(F)cc1C(F)(F)F)SCc1ccc(F)cc1)c1ccc(Br)cc1 |
| 25 | 10 | COc1cc(OC)c(C=C(SCc2ccccc2Cl)C(=O)c2ccc(Cl)cc2)c(OC)c1 |
| > 100 | 50 | O=C(/C(=C\c1ccc(O)cc1O)S(=O)(=O)c1ccccc1Br)c1ccc(Br)cc1 |
| 10 | 1 | O=C(/C(=C\c1cccc(Cl)c1Cl)SCc1ccc(Cl)cc1)c1ccc(Cl)cc1 |
| 10 | 10 | Cc1cc(C)cc(/C=C(/SCc2ccc(Cl)cc2)C(=O)c2ccc(Cl)cc2)c1 |
| 10 | 10 | O=C(/C(=C\c1ccc(O)c([N+](=O)[O-])c1)Sc1c(F)c(F)c(F)c(F)c1F)c1ccc(Br)cc1 |
| 10 | 1 | O=C(/C(=C\c1c[nH]c2ccc(Br)cc12)SCc1ccc(Cl)cc1Cl)c1ccc(Cl)cc1 |
| > 100 | 50 | Cc1ccc(S(=O)(=O)/C(=C/c2c(F)c(F)c(F)c(F)c2F)C(=O)c2ccc(Cl)cc2)cc1 |
| 1 | 1 | Cc1ccc(S(=O)(=O)/C(=C/c2cc(C)cc(C)c2)C(=O)c2ccc(Cl)cc2)cc1 |
| 10 | 10 | Cc1ccc(S/C(=C/c2ccc(Cl)cc2Cl)C(=O)c2ccc(Cl)cc2)cc1 |

| GI50 [1] [µM] | GI50 [2] [µM] | Structure (SMILES) |
| --- | --- | --- |
| 10 | 25 | O=C(/C(=C\c1ccc(O)c(C(=O)O)c1)SCc1ccc(Br)cc1)c1ccc(Br)cc1 |
| > 100 | > 100 | COc1ccc(C(=O)/C(=C\c2ccc(Br)cc2)Sc2ccc(F)cc2)cc1 |
| 10 | 10 | O=C(O)c1ccc(C(=O)/C(=C\c2ccccc2F)SCc2ccc(Br)cc2)cc1 |
| 50 | 50 | O=C(/C(=C\c1ccc(O)c([N+](=O)[O-])c1)S(=O)(=O)Cc1ccc(Br)cc1)c1c(F)c(F)c(F)c(F)c1F |
| 1 | 1 | O=C(/C(=C\c1ccccc1OCc1ccccc1)Sc1ccc(F)cc1)c1ccc(Cl)cc1 |
| 30 | 1 | O=C(/C(=C\c1ccc(Cl)cc1)SCc1ccc(Cl)cc1)c1ccccc1Cl |
| 10 | 10 | O=C(/C(=C\c1cccc(Cl)c1Cl)SCc1ccc(Cl)cc1)c1ccc(Br)cc1 |
| > 100 | 50 | COc1cc(/C=C(\C(=O)c2ccc(Cl)cc2)S(=O)(=O)Cc2ccccc2Cl)cc(OC)c1 |
| 50 | 25 | O=C(/C(=C\c1ccc(Cl)cc1Cl)S(=O)(=O)c1ccc(Br)cc1)c1ccc(Cl)cc1 |
| 10 | 10 | Cc1ccc(C)c(/C=C(/SCc2ccc(Cl)cc2)C(=O)c2ccc(Cl)cc2)c1 |
| 25 | 10 | COc1ccc(/C=C(\C(=O)c2ccc(Br)cc2)S(=O)(=O)c2ccc(Br)cc2)cc1 |
| 25 | 25 | COc1ccc(/C=C(\C(=O)c2ccc(Br)cc2)S(=O)(=O)Cc2ccc(F)cc2)cc1 |
| > 100 | > 100 | O=C(/C(=C\c1ccc(O)c([N+](=O)[O-])c1)SCc1ccc(Br)cc1)C1CCNC1 (stereo unspecified) |
| 1 | 1 | O=C(/C(=C\c1ccc(I)cc1)Sc1ccc(Br)cc1)c1ccc(Br)cc1 |
| 50 | 25 | O=C(/C(=C\c1ccc(O)cc1O)SCc1cccc(Cl)c1)c1ccc(Br)cc1 |
| 10 | 10 | Cc1cc(C)cc(/C=C(/SCc2ccc(Br)cc2)C(=O)c2ccccc2Cl)c1 |
| 25 | 1 | COc1ccc(/C=C(/Sc2ccc(Br)cc2)C(=O)c2ccc(Br)cc2)cc1 |
| 25 | 10 | O=C(/C(=C\c1ccc(Br)cc1)S(=O)(=O)Cc1ccc(F)cc1)c1ccc(Br)cc1 |
| 1 | 1 | Cc1ccc(CS/C(=C/c2cc([N+](=O)[O-])ccc2F)C(=O)c2ccc(Cl)cc2)cc1 |
| 10 | 50 | COc1cc(OC)c(C=C(C(=O)c2ccc(Cl)cc2)[S+]([O-])Cc2ccccc2Cl)c(OC)c1 (stereo unspecified) |
| > 100 | > 100 | CN(C)c1ccc(/C=C(/Sc2ccc(Br)cc2)C(=O)c2ccc(Cl)cc2)cc1 |
| 10 | 1 | COc1ccc(/C=C(/SCc2ccc(F)cc2)C(=O)c2ccc(C(=O)O)cc2)cc1O |
| 1 | 1 | Cc1ccc(C)c(/C=C(\C(=O)c2ccc(Cl)cc2)S(=O)(=O)c2ccc(Br)cc2)c1 |

Source: ChEMBL document CHEMBL1240409, “Design, synthesis and evaluation of (E)-alpha-benzylthio chalcones as novel inhibitors of BCR-ABL kinase” (Bioorg Med Chem, 2010)
